Activity calls are given as the source filed them. The calls are words filed in the database; no cut-off is given here.
What was measured:
MIA PaCa-2 [1] = test: Cytotoxicity against human MIAPaCa2 cells assessed as decrease in cell proliferation after 72 hrs by MTT assay; type: functional, cell-based; conditions: MIA PaCa-2, 72 h
Method in brief: (§1)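 MTT assay. Cells (3000–8000/well) attached overnight in RPMI1640 with 10% FBS; the GR line was kept with 200 nM gemcitabine. Serial dilutions (30 nM–10 μM for most lines) were applied for 72 h. MTT was added at a final 300 μg/mL for 3 h at 37°C, formazan was dissolved in DMSO and A570 read. Inhibition = (1 − OD treated/OD control) × 100. IC50 given as mean ± SD, three independent experiments.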

MIA PaCa-2 [2] = test: Cytotoxicity against gemcitabine-resistant human MIAPaCa2 cells assessed as decrease in cell proliferation after 72 hrs by MTT assay; type: functional, cell-based; conditions: MIA PaCa-2, 72 h; method in brief: as §1
[3] = Cytotoxicity against HPDEC assessed as decrease in cell proliferation after 72 hrs by MTT assay; type: cell-based; conditions: Homo sapiens; method in brief: as §1
MIA PaCa-2 [4] = test: Antitumor activity against human MIAPaCa2 cells xenografted in NOD/SCID mouse assessed as tumor volume at 15 mg/kg administered once a week for 48 days (reference value: 1503 +/- 189 mm'3); type: functional
Method in brief: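 MIA PaCa-2 cells (2.0 × 10^6 in RPMI1640) were injected subcutaneously into the dorsal flank of 6-week NOD/SCID mice. Mice were randomized at 75 mm3 mean tumor size (vehicle n=4, treated n=3) and dosed at 15 mg/kg once weekly for 48 days. Tumors were measured by caliper twice weekly, with V = d2 × D/2. Values are mean ± SEM, and p values are from an unpaired t test.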

MIA PaCa-2 [5] = test: Antitumor activity against human MIAPaCa2 cells xenografted in NOD/SCID mouse at 15 mg/kg administered twice a week for 15 days; type: functional, organism-based
Method in brief: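 MIA PaCa-2 subcutaneous xenografts in NOD/SCID mice, randomized at 75 mm3. Test agent was given at 5 mg/kg five times a week. Gemcitabine was given at 15 mg/kg either once weekly for 48 days or twice weekly for 15 days. Groups were n=3–4. Tumor volume was measured by caliper, given as mean ± SEM, and compared by unpaired t test.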

Mus musculus [6] = test: Toxicity in NOD/SCID mouse xenografted with human MIAPaCa2 cells assessed as body weight loss at 15 mg/kg administered once a week for 48 days; type: organism-based; conditions: in vivo, 1152 h
Method in brief: (§2)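 MIA PaCa-2 xenografted NOD/SCID mice randomized at 75 mm3 into vehicle (n=4), once-weekly (n=3) or twice-weekly (n=4) groups; 15 mg/kg given once a week for 48 days or twice a week for 15 days. Body weight followed; mean ± SEM.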

Mus musculus [7] = test: Toxicity in NOD/SCID mouse xenografted with human MIAPaCa2 cells assessed as body weight loss at 15 mg/kg administered twice a week for 15 days; type: organism-based; conditions: in vivo, 360 h; method in brief: as §2
MIA PaCa-2 [8] = test: Inhibition of mtDNA transcription from LSP promoter in human MIAPaCa2 cells after 4 hrs by Bru-seq analysis; type: functional, cell-based
Method in brief: (§3)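 MIA PaCa-2 cells were seeded at 4×10^6 per 10 cm dish and treated the next day for 4 h, with DMSO as control. Bromouridine (2 mM final) was added for the last 30 min. Total RNA was isolated in TRIZOL, and Bru-labelled RNA was immunocaptured, made into cDNA libraries and deep-sequenced. Read-out was nascent signal across mitochondrial heavy-strand (HSP2) and light-strand (LSP) transcripts.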

MIA PaCa-2 [9] = test: Inhibition of mtDNA transcription from HSP2 promoter in human MIAPaCa2 cells after 4 hrs by Bru-seq analysis; type: functional, cell-based; method in brief: as §3
MIA PaCa-2 [10] = test: Induction of reactive oxygen species generation in human MIAPaCa2 cells at 1.1 to 10 uM after 24 hrs in presence of NAC by H2DCFDA reactivity assay; type: functional, cell-based
Method in brief: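 H2DCFDA assay. Trypsinized MIA PaCa-2 cells in suspension were loaded with 20 μM H2DCFDA for 30 min at 37°C, washed and plated at 20,000/well. After 30 min they were treated with compound at 10, 3.3 or 1.1 μM. Fluorescence was read at 493/523 nm over time. DMSO basal and unstained controls were included. NAC pretreatment, where used, was 5 mM for 30 min. Duplicates, three independent experiments.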

MIA PaCa-2 [11] = test: Cytotoxicity against human MIAPaCa2 cells assessed as decrease in cell proliferation after 72 hrs in presence of NAC by MTT assay; type: functional, cell-based
Method in brief: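 MIA PaCa-2 cells were treated for 72 h with compound in the presence of 5 mM NAC. Viability was read by MTT (final 300 μg/mL, 3 h, A570). Mean ± SD of three independent experiments.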

[12] = Induction of compound aggregation
[13] = Induction of compound colloidal behavior
MIA PaCa-2 [14] = test: Induction of reactive oxygen species generation in human MIAPaCa2 cells assessed as upregulation of NQO1 gene expression after 4 hrs by Bru-seq analysis; type: functional, cell-based
MIA PaCa-2 [15] = test: Induction of reactive oxygen species generation in human MIAPaCa2 cells assessed as upregulation of HMOX1 gene expression after 4 hrs by Bru-seq analysis; type: functional, cell-based
MIA PaCa-2 [16] = test: Induction of unfolded protein response in human MIAPaCa2 cells assessed as upregulation of DDIT3 gene expression after 4 hrs by Bru-seq analysis; type: functional, cell-based
MIA PaCa-2 [17] = test: Induction of unfolded protein response in human MIAPaCa2 cells assessed as upregulation of HSPA5 gene expression after 4 hrs by Bru-seq analysis; type: functional, cell-based
Method in brief: (§4)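 Nascent RNA sequencing (Bru-seq): 4×10^6 MIA PaCa-2 cells seeded in 10 cm dishes, treated next day for 4 h with drug or DMSO. Bromouridine (2 mM final) added for the last 30 min. Total RNA taken in TRIZOL; labeled RNA immunocaptured, converted to cDNA libraries and deep sequenced. Signal compared with DMSO-treated cells.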

MIA PaCa-2 [18] = test: Induction of unfolded protein response in human MIAPaCa2 cells assessed as upregulation of CHOP expression at 5 uM by Western blot analysis; type: functional, cell-based; conditions: TDE = time-dependent effect
Method in brief: (§5)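 Immunoblotting. Cells (4×10^5) in 60 mm dishes were treated, lysed 30 min at 4°C and quantified by BCA. 40 μg protein was run on SDS-PAGE and transferred to PVDF. Primary antibodies (1:1000) incubated overnight at 4°C, then Dylight 800 secondary, with fluorescent scanning. Bands were normalized to GAPDH or actin loading controls. Mean ± SD, three independent experiments, Student's t-test.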

MIA PaCa-2 [19] = test: Induction of unfolded protein response in human MIAPaCa2 cells assessed as upregulation of GRP78 expression at 5 uM by Western blot analysis; type: functional, cell-based; conditions: TDE = time-dependent effect
Method in brief: (§6)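 Cells (4×10^5) seeded in 60 mm dishes, cultured in RPMI1640 with 10% FBS, 5% CO2, 37°C, then compound-treated. Lysed 30 min at 4°C, BCA-quantified, 40 μg protein resolved by SDS-PAGE, transferred to PVDF, probed overnight at 4°C with primary antibodies (1:1000; GAPDH or actin loading control), then Dylight 800 secondary; fluorescence scanned. Bands normalized to loading control; mean ± SD, three independent experiments.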

PANC-1 [20] = test: Induction of unfolded protein response in human PANC1 cells assessed as upregulation of GRP78 expression at 5 uM by Western blot analysis; type: functional, cell-based; conditions: TDE = time-dependent effect; method in brief: as §6
BXPC-3 [21] = test: Induction of unfolded protein response in human BxPC3 cells assessed as upregulation of GRP78 expression at 5 uM by Western blot analysis; type: functional, cell-based; conditions: TDE = time-dependent effect; method in brief: as §5
PANC-1 [22] = test: Induction of unfolded protein response in human PANC1 cells assessed as upregulation of CHOP expression at 5 uM by Western blot analysis; type: functional, cell-based; conditions: TDE = time-dependent effect; method in brief: as §6
BXPC-3 [23] = test: Induction of unfolded protein response in human BxPC3 cells assessed as upregulation of CHOP expression at 5 uM by Western blot analysis; type: functional, cell-based; conditions: TDE = time-dependent effect; method in brief: as §5
MIA PaCa-2 [24] = test: Induction of reactive oxygen species generation in human MIAPaCa2 cells assessed as upregulation of HO-1 expression at 5 uM after 4 to 24 hrs by Western blot analysis; type: functional, cell-based; method in brief: as §5
BXPC-3 [25] = test: Induction of reactive oxygen species generation in human BxPC3 cells assessed as upregulation of HO-1 expression at 5 uM after 4 to 24 hrs by Western blot analysis; type: functional, cell-based; method in brief: as §5
PANC-1 [26] = test: Induction of reactive oxygen species generation in human PANC1 cells assessed as upregulation of HO-1 expression at 5 uM after 4 to 24 hrs by Western blot analysis; type: functional, cell-based; method in brief: as §5
MIA PaCa-2 [27] = test: Induction of reactive oxygen species generation in human MIAPaCa2 cells assessed as upregulation of NQO1 expression at 5 uM after 4 to 24 hrs by Western blot analysis; type: functional, cell-based; method in brief: as §5
BXPC-3 [28] = test: Induction of reactive oxygen species generation in human BxPC3 cells assessed as upregulation of NQO1 expression at 5 uM after 4 to 24 hrs by Western blot analysis; type: functional, cell-based; method in brief: as §5
MIA PaCa-2 [29] = test: Induction of apoptosis signaling in human MIAPaCa2 cells at 3 times IC50 after 4 hrs by IPA analysis; type: functional, cell-based
MIA PaCa-2 [30] = test: Downregulation of Sp1 gene expression in human MIAPaCa2 cells at IC50 to 3 times IC50 after 4 hrs by Bru-seq analysis; type: functional, cell-based
MIA PaCa-2 [31] = test: Downregulation of Sp3 gene expression in human MIAPaCa2 cells at IC50 to 3 times IC50 after 4 hrs by Bru-seq analysis; type: functional, cell-based
MIA PaCa-2 [32] = test: Downregulation of Sp4 gene expression in human MIAPaCa2 cells at IC50 to 3 times IC50 after 4 hrs by Bru-seq analysis; type: functional, cell-based
MIA PaCa-2 [33] = test: Inhibition of mtDNA transcription from HSP2 promoter in human MIAPaCa2 cells at 3 times IC50 after 4 hrs by Bru-seq analysis; type: functional, cell-based; method in brief: as §4
MIA PaCa-2 [34] = test: Downregulation of COX-3 expression in human MIAPaCa2 cells at 5 uM after 4 to 24 hrs by Western blot method; type: functional, cell-based; method in brief: as §5
MIA PaCa-2 [35] = test: Inhibition of mtDNA transcription from LSP promoter in human MIAPaCa2 cells at 3 times IC50 after 4 hrs by Bru-seq analysis; type: functional, cell-based; method in brief: as §4
MIA PaCa-2 [36] = test: Inhibition of mtDNA transcription from HSP1 promoter in human MIAPaCa2 cells at 3 times IC50 after 4 hrs by Bru-seq analysis; type: functional, cell-based; method in brief: as §4
PANC-1 [37] = test: Cytotoxicity against human PANC1 cells assessed as decrease in cell proliferation after 72 hrs by MTT assay; type: functional, cell-based; conditions: PANC-1, 72 h; method in brief: as §1
BXPC-3 [38] = test: Cytotoxicity against human BxPC3 cells assessed as decrease in cell proliferation after 72 hrs by MTT assay; type: functional, cell-based; conditions: BXPC-3, 72 h; method in brief: as §1

Nc1ccn([C@@H]2O[C@H](CO)[C@@H](O)C2(F)F)c(=O)n1 [GEMCITABINE]
IC50 (MIA PaCa-2 [1]): 110 nM | IC50 (MIA PaCa-2 [2]): 3300 nM | IC50 [3]: 140 nM | Activity (MIA PaCa-2 [4]): 387 mm3 | Activity (MIA PaCa-2 [5]): Active | Activity (Mus musculus [6]): Non-Toxic | Activity (Mus musculus [7]): Non-Toxic

CC[C@@]1(O)C(=O)OCc2c1cc1n(c2=O)Cc2cc3ccccc3nc2-1
inhibition (MIA PaCa-2 [8]): inactive | inhibition (MIA PaCa-2 [9]): inactive

CC(=O)c1cccc(NC2=CC(=O)c3ncncc3C2=O)c1
IC50 (MIA PaCa-2 [1]): 2300 nM | IC50 (MIA PaCa-2 [2]): 3600 nM | IC50 [3]: 4500 nM | Activity (MIA PaCa-2 [10]): inactive | Activity (MIA PaCa-2 [11]): inactive | Activity [12]: Active | Activity [13]: Active | Activity (MIA PaCa-2 [14]): Dose-dependent effect | Activity (MIA PaCa-2 [15]): Dose-dependent effect | Activity (MIA PaCa-2 [16]): Dose-dependent effect | Activity (MIA PaCa-2 [17]): Dose-dependent effect | Activity (MIA PaCa-2 [18]): Tde | Activity (MIA PaCa-2 [19]): Tde | Activity (PANC-1 [20]): Tde | Activity (BXPC-3 [21]): Tde | Activity (PANC-1 [22]): Tde | Activity (BXPC-3 [23]): Tde | Activity (MIA PaCa-2 [24]): Active | Activity (BXPC-3 [25]): Active | Activity (PANC-1 [26]): inactive | Activity (MIA PaCa-2 [27]): inactive | Activity (BXPC-3 [28]): inactive | Activity (MIA PaCa-2 [29]): Active | Activity (MIA PaCa-2 [30]): inactive | Activity (MIA PaCa-2 [31]): inactive | Activity (MIA PaCa-2 [32]): inactive | inhibition (MIA PaCa-2 [33]): Active | Activity (MIA PaCa-2 [34]): Active | inhibition (MIA PaCa-2 [35]): Active | inhibition (MIA PaCa-2 [36]): inactive | IC50 (PANC-1 [37]): 900 nM | IC50 (BXPC-3 [38]): 5200 nM
